pEC50, pKi: −log10 of the molar value. Activity calls are given as the source filed them. No cut-off for these calls is given here.
Legend:
[1] = target: T1, Peroxisome proliferator-activated receptor delta (Homo sapiens) (UniProt Q03181); test: Displacement of [3H]-[…] from PPARdelta (unknown origin) expressed in baculovirus infected Sf9 insect cells upto 30 uM measured after 10 hrs by microbeta scintillation counting analysis; settings: dose microM <=30, time 10.0 hrs
T1 sequence (whole entry): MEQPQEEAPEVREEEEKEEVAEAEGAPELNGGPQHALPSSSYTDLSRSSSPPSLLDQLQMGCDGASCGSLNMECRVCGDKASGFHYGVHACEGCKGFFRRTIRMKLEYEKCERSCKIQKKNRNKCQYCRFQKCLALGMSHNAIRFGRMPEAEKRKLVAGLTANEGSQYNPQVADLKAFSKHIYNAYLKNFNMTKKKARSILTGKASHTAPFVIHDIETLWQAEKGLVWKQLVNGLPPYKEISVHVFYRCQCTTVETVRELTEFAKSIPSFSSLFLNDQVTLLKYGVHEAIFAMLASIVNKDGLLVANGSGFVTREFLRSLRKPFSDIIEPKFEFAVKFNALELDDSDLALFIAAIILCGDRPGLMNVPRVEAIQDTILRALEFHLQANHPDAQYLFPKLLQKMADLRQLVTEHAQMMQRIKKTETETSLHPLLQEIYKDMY
Method in brief: (§1)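 Scintillation proximity assay. Sf9 lysates with baculovirus-expressed PPARα (0.3 μg), PPARδ (0.5 μg) or PPARγ (1.25 μg), each with RXRα, were bound via biotinylated DR2 oligo (0.126 nM) to streptavidin yttrium silicate beads. Buffer was HEPES pH 7.8 with KCl, MgCl2, DTT, CHAPS, 14% glycerol and salmon sperm DNA. A 3H reference agonist ligand was used, with 11 compound concentrations, for 10 h. Nonspecific binding was defined with 10000 nM unlabeled reference. Ki was derived from IC50.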

[2] = target: T2, Free fatty acid receptor 1 (Homo sapiens, UniProt O14842); test: Displacement of [3H]-TAK-875 from human recombinant full-length GPR40 expressed in human HEK293 cell membrane incubated for 2 hrs by solid scintillation counting method; assay type: cell membranes
[3] = target: Free fatty acid receptor 1 (Rattus norvegicus, UniProt Q8K3T4); test: Agonist activity at Prolink-tagged rat GPR40 fused with EA-tagged beta-arrestin expressed in human U2OS cells assessed as induction of beta-arrestin recruitment measured after 90 mins by beta-galactosidase based PathHunter assay; assay type: cell-based
Method in brief: (§2)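 PathHunter β-gal complementation. Cells were incubated overnight at 5000/well in medium with 1% heat-inactivated FBS. Compound was added as a 20-point 2-fold series from a top final of 100 μM (1% DMSO) for 90 min at 37 °C, followed by detection reagents and chemiluminescence read after 1 h at rt.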

[4] = target: T2, Free fatty acid receptor 1; test: Agonist activity at human recombinant full length GPR40 overexpressed in human HEK293 cells assessed as increase in inositol phosphate accumulation in presence of terbium cryptate-labeled anti IP1/d2-labelled IP1 measured after 120 mins by HTRF assay relative to AMG837; assay type: functional, cell-based; settings: filed as agonist
Method in brief: (§3)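 HEK293 hGPR40 cells (20K/well) were cultured overnight, washed, and held in IP1 stimulation buffer. IP-1 was measured by competitive HTRF immunoassay with terbium cryptate anti-IP1 mAb and d2-labelled IP1.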

[5] = target: T2, Free fatty acid receptor 1; test: Agonist activity at human recombinant full length GPR40 overexpressed in human HEK293 cells assessed as increase in inositol phosphate accumulation in presence of terbium cryptate-labeled anti IP1/d2-labelled IP1 measured after 120 mins by HTRF assay; assay type: functional, cell-based; method in brief: as §3
[6] = target: T3, Peroxisome proliferator-activated receptor gamma (Homo sapiens) (UniProt P37231); test: Displacement of [3H]-[…] from PPARgamma (unknown origin) expressed in baculovirus infected Sf9 insect cells upto 30 uM measured after 10 hrs by microbeta scintillation counting analysis; settings: dose microM <=30, time 10.0 hrs; method in brief: as §1
T3 sequence (whole entry): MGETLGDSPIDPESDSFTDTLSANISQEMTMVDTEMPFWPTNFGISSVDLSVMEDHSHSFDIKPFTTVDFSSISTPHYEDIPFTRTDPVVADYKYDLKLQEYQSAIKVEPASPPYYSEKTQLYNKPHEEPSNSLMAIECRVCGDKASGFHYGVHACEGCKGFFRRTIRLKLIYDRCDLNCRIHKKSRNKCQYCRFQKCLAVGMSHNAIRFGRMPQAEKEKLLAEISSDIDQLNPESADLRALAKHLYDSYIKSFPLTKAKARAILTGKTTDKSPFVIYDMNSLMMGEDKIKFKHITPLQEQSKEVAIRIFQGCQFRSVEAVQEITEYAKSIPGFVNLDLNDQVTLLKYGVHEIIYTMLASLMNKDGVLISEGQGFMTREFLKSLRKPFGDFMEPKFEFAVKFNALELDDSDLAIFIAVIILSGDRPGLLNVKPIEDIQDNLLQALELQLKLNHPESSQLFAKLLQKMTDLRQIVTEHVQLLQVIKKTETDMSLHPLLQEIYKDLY

[7] = target: Free fatty acid receptor 1 (Mus musculus) (UniProt Q76JU9); test: Agonist activity at Prolink-tagged mouse GPR40 fused with EA-tagged beta-arrestin expressed in human U2OS cells assessed as induction of beta-arrestin recruitment measured after 90 mins by beta-galactosidase based PathHunter assay relative to control; assay type: cell-based; settings: filed as agonist; method in brief: as §2
[8] = target: T2, Free fatty acid receptor 1; test: Agonist activity at human recombinant full-length Prolink-tagged GPR40 fused with EA-tagged beta-arrestin expressed in human HEK293 cells assessed as induction of beta-arrestin recruitment measured after 90 mins by beta-galactosidase based PathHunter assay; assay type: cell-based; method in brief: as §2
[9] = Protein binding in plasma (unknown origin) by equilibrium dialysis method; assay type: ADME, cell-free; settings: human, read-out: PPB
Method in brief: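 Plasma protein binding measured by equilibrium dialysis.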

[10] = target: T4, Peroxisome proliferator-activated receptor alpha (Homo sapiens) (UniProt Q07869); test: Displacement of [3H]-[…] from PPARalpha (unknown origin) expressed in baculovirus infected Sf9 insect cells upto 30 uM measured after 10 hrs by microbeta scintillation counting analysis; settings: dose microM <=30, time 10.0 hrs; method in brief: as §1
T4 sequence (whole entry): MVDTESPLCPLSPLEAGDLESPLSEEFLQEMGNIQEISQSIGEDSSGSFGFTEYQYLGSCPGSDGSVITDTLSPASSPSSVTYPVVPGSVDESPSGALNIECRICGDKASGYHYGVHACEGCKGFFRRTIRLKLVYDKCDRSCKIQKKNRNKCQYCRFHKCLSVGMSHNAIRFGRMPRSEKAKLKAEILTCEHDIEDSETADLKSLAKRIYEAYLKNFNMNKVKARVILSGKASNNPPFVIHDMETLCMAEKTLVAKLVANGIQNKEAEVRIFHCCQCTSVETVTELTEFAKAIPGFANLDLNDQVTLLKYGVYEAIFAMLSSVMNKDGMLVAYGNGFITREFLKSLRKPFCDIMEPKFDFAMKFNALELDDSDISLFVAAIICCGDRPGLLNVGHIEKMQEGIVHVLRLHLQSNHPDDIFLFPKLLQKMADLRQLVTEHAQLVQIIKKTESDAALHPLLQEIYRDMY

[11] = target: Free fatty acid receptor 1 (Rattus norvegicus) (UniProt Q8K3T4); test: Agonist activity at Prolink-tagged rat GPR40 fused with EA-tagged beta-arrestin expressed in human U2OS cells assessed as induction of beta-arrestin recruitment measured after 90 mins by beta-galactosidase based PathHunter assay relative to control; assay type: cell-based; settings: filed as agonist; method in brief: as §2
[12] = target: T2, Free fatty acid receptor 1; test: Agonist activity at human recombinant full length GPR40 overexpressed in human HEK293 cells assessed as increase in intracellular calcium level measured over 3 mins by calcium 4 dye based FLIPR assay relative to 100 uM linoleic acid; assay type: functional, cell-based; settings: filed as agonist
Method in brief: (§4)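 HEK293 cells overexpressing hGPR40 (25K/well) were cultured overnight in DMEM/F12 with 0.2% FBS and geneticin. Compound was tested at 40 μM–0.1 nM final (20-point, 1% DMSO), and FLIPR fluorescence was read over 3 min.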

[13] = target: Free fatty acid receptor 1 (Mus musculus, UniProt Q76JU9); test: Agonist activity at Prolink-tagged mouse GPR40 fused with EA-tagged beta-arrestin expressed in human U2OS cells assessed as induction of beta-arrestin recruitment measured after 90 mins by beta-galactosidase based PathHunter assay; assay type: cell-based; method in brief: as §2
[14] = target: T2, Free fatty acid receptor 1; test: Agonist activity at human recombinant full length GPR40 overexpressed in human HEK293 cells assessed as increase in intracellular calcium level measured over 3 mins by calcium 4 dye based FLIPR assay; assay type: functional, cell-based; method in brief: as §4
[15] = target: T2, Free fatty acid receptor 1; test: Agonist activity at human recombinant full-length Prolink-tagged GPR40 fused with EA-tagged beta-arrestin expressed in human HEK293 cells assessed as induction of beta-arrestin recruitment measured after 90 mins by beta-galactosidase based PathHunter assay relative to control; assay type: cell-based; settings: filed as agonist; method in brief: as §2

Free fatty acid receptor 1 (Mus musculus), sequence (Q76JU9 whole entry, the tested form may be a part): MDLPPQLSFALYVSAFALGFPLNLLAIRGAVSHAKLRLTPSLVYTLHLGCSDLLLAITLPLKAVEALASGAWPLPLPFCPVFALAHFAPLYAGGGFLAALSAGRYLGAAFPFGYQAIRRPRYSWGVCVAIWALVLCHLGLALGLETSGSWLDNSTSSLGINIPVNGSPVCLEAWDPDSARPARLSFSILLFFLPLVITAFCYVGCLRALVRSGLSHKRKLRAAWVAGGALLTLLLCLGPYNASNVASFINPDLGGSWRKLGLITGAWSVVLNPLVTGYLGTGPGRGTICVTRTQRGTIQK
Free fatty acid receptor 1 (Mus musculus, UniProt Q76JU9), sequence (Q76JU9 whole entry, the tested form may be a part): as above
Free fatty acid receptor 1 (Rattus norvegicus), sequence (Q8K3T4 whole entry, the tested form may be a part): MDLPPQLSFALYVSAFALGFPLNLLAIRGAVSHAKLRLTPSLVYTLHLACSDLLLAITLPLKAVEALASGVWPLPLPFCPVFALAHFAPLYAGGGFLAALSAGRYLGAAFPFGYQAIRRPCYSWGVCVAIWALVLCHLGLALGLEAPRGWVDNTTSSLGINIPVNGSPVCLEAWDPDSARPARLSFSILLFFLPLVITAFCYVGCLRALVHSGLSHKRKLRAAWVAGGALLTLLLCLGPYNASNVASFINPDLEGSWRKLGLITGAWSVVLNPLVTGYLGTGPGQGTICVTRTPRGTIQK
Free fatty acid receptor 1 (Rattus norvegicus, UniProt Q8K3T4), sequence (Q8K3T4 whole entry, the tested form may be a part): as above
T2 sequence (O14842 whole entry, the tested form may be a part): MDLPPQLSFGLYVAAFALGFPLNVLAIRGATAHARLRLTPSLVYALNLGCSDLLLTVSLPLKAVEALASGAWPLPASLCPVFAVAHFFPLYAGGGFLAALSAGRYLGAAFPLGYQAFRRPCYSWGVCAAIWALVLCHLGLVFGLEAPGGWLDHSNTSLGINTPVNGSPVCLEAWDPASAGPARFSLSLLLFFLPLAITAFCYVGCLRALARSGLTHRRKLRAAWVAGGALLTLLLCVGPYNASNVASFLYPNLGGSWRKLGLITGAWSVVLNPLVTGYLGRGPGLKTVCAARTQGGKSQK

SMILES | Activity [1] | pKi [2] | pEC50 [3] | Emax [4] | pEC50 [5] | Activity [6] | Emax [7] | pEC50 [8] | fraction unbound [9] | Activity [10] | Emax [11] | Emax [12] | pEC50 [13] | pEC50 [14] | Emax [15]
CC#C[C@@H](CC(=O)O)c1ccc(OCc2cc(C)c(CN3CCC4(C=Cc5ccccc54)CC3)s2)cc1 | inactive | 8.46 | 8.96 | 132% | 9.01 | inactive | 122% | 8.41 | < 0.01 | inactive | 121% | 65% | 9.16 | 8.54 | 127%
CC#C[C@@H](CC(=O)O)c1ccc(OCc2ccc(CN3CCC4(C=Cc5ccccc54)CC3)c(C)c2)cc1 | inactive | 8.89 | 9.27 | 206% | 8.38 | inactive | 147% | 8.77 | < 0.01 | inactive | 146% | 47% | 9.38 | 7.64 | 150%
CC#C[C@@H](CC(=O)O)c1ccc(OCc2ccc(CN3CCC4(CC3)CN(C)c3ccc(C(F)(F)F)cc34)cc2)cc1 | inactive | 8.57 | 9.23 | 275% | 8.33 | inactive | 158% | 8.54 | < 0.01 | inactive | 154% | 42% | 9.30 | 7.85 | 139%
CC#C[C@@H](CC(=O)O)c1ccc(OCc2ccc(CN3CCC4(CC3)CN(C)c3ccc(OC)cc34)cc2)cc1 | inactive | 7.54 | 7.74 | 311% | 7.64 | inactive | 144% | 7.00 | < 0.01 | inactive | 145% | 49% | 7.96 | 6.89 | 129%
CC#C[C@@H](CC(=O)O)c1ccc(OCc2ccc(CN3CCC4(CC3)CC(=O)c3ccccc3O4)cc2)cc1 | inactive | 7.80 | 8.35 | 228% | 8.08 | inactive | 141% | 7.59 | < 0.01 | inactive | 159% | 56% | 8.68 | 7.19 | 147%
CC#C[C@@H](CC(=O)O)c1ccc(OCc2ccc(CN3CCC4(CC3)CN(C)c3ccc(C)cc34)cc2)cc1 | inactive | 7.85 | 8.34 | 231% | 8.46 | inactive | 145% | 7.60 | < 0.01 | inactive | 138% | 60% | 8.70 | 7.21 | 121%
CC#C[C@@H](CC(=O)O)c1ccc(OCc2ccc(CN3CCC4(CC3)CN(c3ccccc3)c3ccccc34)cc2)cc1 | inactive | 8.82 | 9.08 | 226% | 8.68 | inactive | 130% | 8.82 | < 0.01 | inactive | 132% | 53% | 9.21 | 7.68 | 116%

— ChEMBL document CHEMBL4765234 (J Med Chem, 2016)
